The source of these data is ChEMBL document CHEMBL1157573, “BRAF inhibitors based on an imidazo[4,5]pyridin-2-one scaffold and a meta substituted middle ring” (J Med Chem, 2010).

Experiment [1] has as its target T1, Serine/threonine-protein kinase B-raf (Homo sapiens, UniProt P15056, V600E). The experiment is described as follows: Inhibition of human BRAF V600E mutant expressed in Sf9 cells.
In experiment [2] the target is T1, Serine/threonine-protein kinase B-raf. Description: Inhibition of BRAF V600E mutant-mediated ERK phosphorylation in human WM266.4 cells. The format is cell-based.
Experiment [3] is described as follows: Antiproliferative activity against human WM266.4 cells after 6 days by SRB assay. The format is functional. As to conditions: WM 266-4, 144 h. The gist of the method:
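SRB cell proliferation assay on WM266.4 melanoma cells, which carry mutant BRAF. Growth inhibition is reported as GI50.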
(The SRB assay estimates cell density from bound dye.)

T1 sequence (P15056 2-766 V600E limits assumed): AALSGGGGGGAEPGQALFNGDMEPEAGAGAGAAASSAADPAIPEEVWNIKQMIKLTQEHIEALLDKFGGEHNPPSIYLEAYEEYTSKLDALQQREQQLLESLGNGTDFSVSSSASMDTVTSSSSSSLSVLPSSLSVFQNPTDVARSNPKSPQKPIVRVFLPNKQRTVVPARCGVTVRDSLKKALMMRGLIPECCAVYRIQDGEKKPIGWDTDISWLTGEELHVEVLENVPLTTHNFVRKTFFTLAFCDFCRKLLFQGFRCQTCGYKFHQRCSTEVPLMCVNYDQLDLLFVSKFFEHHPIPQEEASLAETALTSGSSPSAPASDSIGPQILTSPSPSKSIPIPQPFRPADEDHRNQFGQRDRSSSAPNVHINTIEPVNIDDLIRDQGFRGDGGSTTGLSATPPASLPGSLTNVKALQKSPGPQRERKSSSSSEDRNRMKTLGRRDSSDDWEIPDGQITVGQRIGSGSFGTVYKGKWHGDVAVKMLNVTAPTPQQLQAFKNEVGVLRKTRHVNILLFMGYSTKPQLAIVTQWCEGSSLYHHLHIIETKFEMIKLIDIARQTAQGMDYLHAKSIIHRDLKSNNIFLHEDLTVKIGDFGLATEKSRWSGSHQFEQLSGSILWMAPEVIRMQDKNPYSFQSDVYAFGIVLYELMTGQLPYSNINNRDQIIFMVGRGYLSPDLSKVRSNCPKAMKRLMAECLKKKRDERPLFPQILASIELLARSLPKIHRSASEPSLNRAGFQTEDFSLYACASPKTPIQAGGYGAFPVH

By IC50 is commonly meant the midpoint of a concentration-inhibition curve. Higher therefore signals a need for much substance. The term GI50 denotes the concentration at which growth is held to half of that of the control. As for `O=C(Nc1cc(Oc2ccnc3[nH]c(=O)[nH]c23)c(Cl)cc1Cl)c1cccc(OC(F)(F)F)c1`, the IC50 in experiment [1] is 0.77 µM; in experiment [2] it was more than 100 µM. The same compound registered a GI50 in experiment [3] of 1.2 µM.
For `CC(C)(C)c1cc(C(=O)Nc2cccc(Oc3ccnc4[nH]c(=O)[nH]c34)c2)n(-c2ccccc2)n1` the same measures were 0.274 µM, 13.7 µM and 3.1 µM.
For `CC(C)(C)c1cccc(NC(=O)Nc2cccc(Oc3ccnc4[nH]c(=O)[nH]c34)c2)c1` the same measures were 0.195 µM, 10.3 µM and 12.9 µM.
On the same counts, the results for `O=C(Nc1cccc(Oc2ccnc3[nH]c(=O)[nH]c23)c1)Nc1cc(C(F)(F)F)ccc1N1CCOCC1` are 0.74 µM, 42 µM and 16.7 µM.
Turning to `O=C(Nc1cccc(Oc2ccnc3[nH]c(=O)[nH]c23)c1)c1cccc2c1OCCCO2`, the IC50 in experiment [1] and in experiment [2] was more than 100 µM in each case. The compound further gave a GI50 in experiment [3] of 48 µM.
For the compound `CC(C)c1cc(C(=O)Nc2cccc(Oc3ccnc4[nH]c(=O)[nH]c34)c2)n(-c2ccccc2)n1`, the results for the concentration for half-maximal inhibition (IC50) in experiment [1] and in experiment [2] were 0.087 µM and 13.7 µM, respectively. Besides, the concentration for 50% growth inhibition (GI50) in experiment [3] was 5.7 µM.
For the compound `O=C(Nc1cccc(OC(F)(F)C(F)F)c1)c1cccc(Oc2ccnc3[nH]c(=O)[nH]c23)c1`, the half-maximal inhibitory concentration (IC50) came out at 0.24 µM in experiment [1] and 8 µM in experiment [2]. Also, growth in experiment [3] was halved (GI50) at 0.677 µM.
For `O=C(Nc1cccc(Oc2ccnc3[nH]c(=O)[nH]c23)c1)c1cccc2ccccc12` the same measures were 0.92 µM, 29 µM and 23 µM.
For `O=c1[nH]c2nccc(Oc3cccc(NS(=O)(=O)c4cccc(C(F)(F)F)c4)c3)c2[nH]1` the same measures were 15.4 µM, 57 µM and 0.83 µM.
For `O=C(Nc1cccc(Oc2ccnc3[nH]c(=O)[nH]c23)c1)Nc1ccc(F)c(F)c1` the same measures were 1.12 µM, 39 µM and 3.7 µM.
For the compound `O=C(Nc1cccc(Oc2ccnc3[nH]c(=O)[nH]c23)c1)c1cc(Cl)cc(OC(F)(F)F)c1`, the IC50 worked out at 0.071 µM in experiment [1] and 14.6 µM in experiment [2]. Halving of growth in experiment [3] (GI50) required 6.5 µM.
On the same counts, the results for `O=C(CCc1ccccc1)Nc1cccc(Oc2ccnc3[nH]c(=O)[nH]c23)c1` are 94 µM, more than 100 µM and 30.9 µM.
Regarding `O=C(Nc1cccc(Oc2ccnc3[nH]c(=O)[nH]c23)c1)c1cccc(OC(F)(F)F)c1`, the values for the concentration for half-maximal inhibition (IC50) in experiment [1] and in experiment [2] were 0.014 µM and 7.56 µM, respectively. In experiment [3], this compound had a 50% growth inhibitory concentration (GI50) of 1 µM.
For `O=C(Cc1cccc(OC(F)(F)F)c1)Nc1cccc(Oc2ccnc3[nH]c(=O)[nH]c23)c1` the same measures were more than 10 µM, 12.8 µM and 29.4 µM.
On the same counts, the results for `Cc1ccc(-n2nc(C(F)(F)F)cc2NC(=O)c2cccc(Oc3ccnc4[nH]c(=O)[nH]c34)c2)cc1` are 0.5 µM, 14.8 µM and 32 µM.
For `O=C(Nc1cccc(Oc2ccnc3[nH]c(=O)[nH]c23)c1)c1cccc(Br)c1` the same measures were 1.56 µM, 100 µM and 0.907 µM.
As for `O=C(Nc1cccc(OC(F)(F)F)c1)c1cccc(Oc2ccnc3[nH]c(=O)[nH]c23)c1`, the half-inhibitory concentration (IC50) was determined as 0.048 µM in experiment [1] and 14.6 µM in experiment [2]. In addition, it took 2.4 µM to inhibit growth in experiment [3] by half (GI50).
On the same counts, the results for `O=C(Nc1cccc(Oc2ccnc3[nH]c(=O)[nH]c23)c1)c1cc(OC(F)(F)F)ccc1F` are 0.043 µM, 15 µM and 1.2 µM.
For `O=C(Nc1cccc(Oc2ccnc3[nH]c(=O)[nH]c23)c1)c1ccc2sccc2c1` the same measures were 22 µM, 66 µM and 1.5 µM.
For `O=C(Nc1cc(Cl)cc(Oc2ccnc3[nH]c(=O)[nH]c23)c1)c1cccc(OC(F)(F)F)c1` the same measures were 0.033 µM, 11.3 µM and 1.9 µM.
Regarding `O=C(Cc1cccc(C(F)(F)F)c1)Nc1cccc(Oc2ccnc3[nH]c(=O)[nH]c23)c1`, the half-maximal inhibitory concentration (IC50) was more than 10 µM in experiment [1] and 17.8 µM in experiment [2]. Growth in experiment [3] was halved (GI50) at 25.7 µM.
For `O=C(Nc1cc(Oc2ccnc3[nH]c(=O)[nH]c23)ccc1Cl)c1cccc(OC(F)(F)F)c1`, the IC50 in experiment [1] was 0.24 µM; in experiment [2], more than 100 µM. In experiment [3], this compound came in with a GI50 of 35 µM.
On the same counts, the results for `O=C(Nc1cc(C(F)(F)F)ccc1F)c1cccc(Oc2ccnc3[nH]c(=O)[nH]c23)c1` are 4.7 µM, 35 µM and 31 µM.
Consider `O=c1[nH]c2nccc(Oc3cccc(NS(=O)(=O)c4ccc(Cl)c(C(F)(F)F)c4)c3)c2[nH]1`, for which the results for the IC50 in experiment [1] and in experiment [2] were 6.8 µM and 66 µM, respectively. The compound also had a concentration for 50% growth inhibition (GI50) in experiment [3] of 40 µM.
On the same counts, the results for `O=C(Nc1cccc(Oc2ccnc3[nH]c(=O)[nH]c23)c1)c1cccc(N2CCCC2)c1` are 0.115 µM, more than 100 µM and more than 10 µM.
For `Cc1ccc(-n2nc(C(F)(F)F)cc2NC(=O)Nc2cccc(Oc3ccnc4[nH]c(=O)[nH]c34)c2)cc1` the same measures were 0.4 µM, 4.8 µM and 4.28 µM.
In the case of `O=C(Nc1cccc(Oc2ccnc3[nH]c(=O)[nH]c23)c1)c1cc(Cl)cc(C(F)(F)F)c1`, the half-inhibitory concentration (IC50) in experiment [1] stood at 0.69 µM; in experiment [2], 23.9 µM. Besides, growth in experiment [3] was halved (GI50) at 3.3 µM.
On the same counts, the results for `O=C(Nc1cccc(Oc2ccnc3[nH]c(=O)[nH]c23)c1)c1ccnn1-c1ccccc1` are more than 100 µM, 92 µM and 15.6 µM.
On the same counts, the results for `O=C(Nc1cccc(SC(F)(F)F)c1)c1cccc(Oc2ccnc3[nH]c(=O)[nH]c23)c1` are 0.187 µM, 13 µM and 9.2 µM.
For `O=C(Nc1cc(Oc2ccnc3[nH]c(=O)[nH]c23)c(F)cc1F)c1cccc(OC(F)(F)F)c1` the same measures were 0.01 µM, 6.9 µM and 4.6 µM.
In the case of `O=C(Nc1cccc(Oc2ccnc3[nH]c(=O)[nH]c23)c1)c1ccc2nsnc2c1`, the 50% inhibitory concentration (IC50) in experiment [1] and in experiment [2] was more than 100 µM throughout. This compound returned a concentration for 50% growth inhibition (GI50) in experiment [3] of 8.3 µM.
With `O=C(Nc1ccc(Cl)c(C(F)(F)F)c1)c1cccc(Oc2ccnc3[nH]c(=O)[nH]c23)c1`, the 50% inhibitory concentration (IC50) is 0.09 µM in experiment [1] and 8.2 µM in experiment [2]. Also, halving of growth in experiment [3] (GI50) required 7.3 µM.
On the same counts, the results for `O=C(Nc1cccc(F)c1)Nc1cccc(Oc2ccnc3[nH]c(=O)[nH]c23)c1` are 2.75 µM, 50.2 µM and 3.3 µM.
For `O=C(Nc1cccc(Oc2ccnc3[nH]c(=O)[nH]c23)c1)c1cc(F)cc(N2CCOCC2)c1` the same measures were 0.062 µM, 21.1 µM and 25.1 µM.
On the same counts, the results for `O=C(Nc1cccc(Oc2ccnc3[nH]c(=O)[nH]c23)c1)c1ccc(Cl)cc1` are 68 µM, more than 100 µM and 9.1 µM.
As for `O=C(Nc1cccc(Oc2ccnc3[nH]c(=O)[nH]c23)c1)c1ccc(F)c(OC(F)(F)F)c1`, the concentration for half-maximal inhibition (IC50) in experiment [1] amounted to 0.049 µM; in experiment [2] it was 27.7 µM. Further, it took 7.4 µM to inhibit growth in experiment [3] by half (GI50).
For `O=c1[nH]c2nccc(Oc3cccc(NS(=O)(=O)c4cccc(OC(F)(F)F)c4)c3)c2[nH]1` the same measures were 11.3 µM, 94 µM and 0.83 µM.
As to `O=C(Nc1cccc(Oc2ccnc3[nH]c(=O)[nH]c23)c1)c1cccc(-n2cccc2)c1`, the IC50 worked out at 0.057 µM in experiment [1] and 20.4 µM in experiment [2]. This compound had a concentration for 50% growth inhibition (GI50) in experiment [3] of 1.1 µM.
As to `O=c1[nH]c2nccc(Oc3cccc(NCc4cccc(OC(F)(F)F)c4)c3)c2[nH]1`, the IC50 was more than 10 µM in experiment [1] and more than 100 µM in experiment [2]. The GI50 in experiment [3] was determined as 0.74 µM.
On the same counts, the results for `Cc1ccc(-n2nc(C(C)(C)C)cc2NC(=O)Nc2cccc(Oc3ccnc4[nH]c(=O)[nH]c34)c2)cc1` are 0.128 µM, 0.83 µM and 0.705 µM.
With `O=C(Nc1cccc(Oc2ccnc3[nH]c(=O)[nH]c23)c1)c1cccc(OC(F)(F)C(F)F)c1`, the IC50 in experiment [1] stood at 0.023 µM; in experiment [2], 5.7 µM. Moreover, the GI50 in experiment [3] was found to be 0.841 µM.
As for `O=c1[nH]c2nccc(Oc3cccc(NS(=O)(=O)c4ccccc4)c3)c2[nH]1`, the IC50 in experiment [1] is 1.66 µM; in experiment [2] it was 29.6 µM. For the same compound, in experiment [3], it took 0.175 µM to inhibit growth by half (GI50).
For `O=C(Nc1cccc(Oc2ccnc3[nH]c(=O)[nH]c23)c1)Nc1cc(C(F)(F)F)ccc1F` the same measures were 0.026 µM, 12.2 µM and 1.6 µM.
For `O=c1[nH]c2nccc(Oc3cccc(NS(=O)(=O)c4cccc5ccccc45)c3)c2[nH]1` the same measures were 25 µM, 21.3 µM and 0.85 µM.
On the same counts, the results for `O=C(Nc1cccc(Oc2ccnc3[nH]c(=O)[nH]c23)c1)c1ccccc1OC(F)(F)F` are 79 µM, 35.8 µM and 1.3 µM.
With `O=C(Nc1cccc(Oc2ccnc3[nH]c(=O)[nH]c23)c1)c1cccc(SC(F)(F)F)c1`, the results for the half-maximal inhibitory concentration (IC50) in experiment [1] and in experiment [2] were 0.005 µM and 6.48 µM, respectively. In experiment [3], this compound yielded a concentration for 50% growth inhibition (GI50) of 5.1 µM.
On the same counts, the results for `O=C(Nc1cccc(Oc2ccnc3[nH]c(=O)[nH]c23)c1)c1cnn(-c2ccccc2)c1C(F)(F)F` are more than 100 µM, 38 µM and 3.3 µM.
Regarding `O=C(Nc1cccc(Oc2ccnc3[nH]c(=O)[nH]c23)c1)c1cccc2c1OCCO2`, the IC50 in experiment [1] and in experiment [2] was more than 100 µM in each case. Further, the concentration for 50% growth inhibition (GI50) in experiment [3] was found to be 40 µM.
In the case of `O=C(Nc1cc(F)cc(Oc2ccnc3[nH]c(=O)[nH]c23)c1)c1cccc(OC(F)(F)F)c1`, the IC50 in experiment [1] came to 0.033 µM; in experiment [2], 16 µM. This compound also showed a concentration for 50% growth inhibition (GI50) in experiment [3] of 2.4 µM.
